Bioassay records as filed in PubChem.
MrgX1 antag – blocks BAM8-22 activation of human MrgX1 receptor; 310,000 tested, 1.3% active; B-score at 10 µM; MRGX1-HEK293 calcium flux, Fluo-4, BAM8-22 antagonism; stronger effect = lower value;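 active = calcium-response B-score plate-corrected more than 3 library SD below zero, starting fluorescence within 5 deviations, no agonist response on first addition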;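 also: peak minus trough fluorescence over baseline after final BAM8-22 challenge near maximal dose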
Target sequence (Q96LB2 whole entry, looked up): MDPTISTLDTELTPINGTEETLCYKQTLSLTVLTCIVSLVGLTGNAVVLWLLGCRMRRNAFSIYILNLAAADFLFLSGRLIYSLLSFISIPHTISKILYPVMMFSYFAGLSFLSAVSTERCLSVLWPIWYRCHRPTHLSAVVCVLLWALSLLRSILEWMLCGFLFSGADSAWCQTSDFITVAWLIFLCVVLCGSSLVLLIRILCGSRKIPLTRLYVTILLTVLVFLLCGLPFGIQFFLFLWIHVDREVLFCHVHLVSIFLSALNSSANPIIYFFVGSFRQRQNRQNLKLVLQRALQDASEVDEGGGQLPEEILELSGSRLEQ
MrgX1 agonist – activates human MrgX1 receptor signaling. MrgX1-HEK293 cells, Fluo-4 calcium fluorescence, agonist mode; stronger effect = higher value. B-score at 10 µM. 310,000 tested, 0.44% active;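 active = calcium response B-score plate-corrected fluorescence ratio at least 3 library SD, with starting fluorescence B-score inside 5 SD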
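Assay system: MrgX1-expressing HEK293 cells / Amount: fifteen thousand cells per well / Doses: test compound in the initial addition of three / Timing: cells plated overnight, dye loaded 0.5 h 37 °C, 0.5 h room temperature / Technique: kinetic calcium dye fluorescence, Fluo-4 NW / Control set: positive and negative controls per plate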
RGS4 block – inhibitors of human RGS4 | 310,000 tested, 0.45% active | B-score at 10 µM | P49798 | HEK293 M3R/RGS4 inducible, Fluo-4 calcium flux; stronger effect = higher value; triggered by carbachol at its EC20;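 active = B-score, a plate-corrected calcium signal, over three deviations above library mean, with baseline fluorescence within five deviations of library mean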;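 also: RGS4 expression induced by doxycycline in cells with stable M3 receptor; B-score is computed from the integrated fluorescence ratio over baseline after carbachol; higher B-score means a larger calcium signal and so more RGS4 inhibition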
Target sequence (P49798 whole entry, looked up): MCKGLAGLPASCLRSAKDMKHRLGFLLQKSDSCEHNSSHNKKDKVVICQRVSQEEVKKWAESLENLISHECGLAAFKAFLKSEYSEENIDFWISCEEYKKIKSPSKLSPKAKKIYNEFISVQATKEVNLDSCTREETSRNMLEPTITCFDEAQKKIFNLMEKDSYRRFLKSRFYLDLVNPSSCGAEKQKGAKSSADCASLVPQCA
MrgX1 allo act – human MrgX1 positive allosteric modulation, primary screen; AID 588675; MrgX1-HEK293, Fluo-4 calcium flux, FDSS; stronger effect = higher value; B-score at 10 µM; 310,000 tested, 0.63% active;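 active = plate-corrected calcium response at least 3 library SD above typical, normal starting fluorescence, not activating the receptor alone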;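 also: compound read alongside a low EC10 to EC30 dose of BAM8-22 agonist; peak minus trough fluorescence over baseline measured at the second addition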
RGS4 pot – RGS4 potentiation or activation | 310,000 tested, 0.92% active | B-score at 10 µM | HEK293 M3R/inducible RGS4, carbachol calcium flux Fluo4; stronger effect = lower value;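 active = B-score of the integrated calcium signal more than 4 SD below the library mean, with starting fluorescence not abnormally high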;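 also: negative B-score means reduced calcium response which marks RGS4 activation or potentiation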
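System: HEK293 FlpIn-TREx cells, stable M3R, doxycycline-inducible RGS4. Timing: overnight RGS4 induction, 30 min dye load 37 °C, 20 min compound RT. Also added: carbachol, ECmax concentration. Measured by: Fluo4 fluorescence kinetic imaging of calcium. Evaluation: integrated calcium ratio converted to B score.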
MrgX1 antag conf – confirmation of human MrgX1 receptor antagonists; MrgX1-HEK293, BAM8-22 calcium flux, Fluo-4; stronger effect = lower value; 2,300 tested, 19% active; shares compounds with MrgX1 antag; remaining BAM8-22 calcium response % of control (stronger effect = lower value), % at 10 µM;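 active = remaining agonist calcium response no higher than 100% minus 3 SD of agonist-only control wells, with starting fluorescence near control levels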;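 also: agonist BAM8-22 given at a near maximal EC90 to ECmax level; peak minus minimum fluorescence divided by baseline after agonist addition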
HEK293 Ca flux – activity in parental HEK293 cells lacking MrgX1 | shares compounds with MrgX1 antag | Fluo-4 calcium fluorescence, FDSS | fluorescence ratio F(max-min)/F0 at 10 µM | 4,000 tested, 2% active | AID 624111;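 active = duplicate-averaged calcium fluorescence ratio at least three times the standard deviation of buffer wells, a nonspecific response in parental cells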
HEK293 Ca counter – counter-screen for MrgX1 allosteric activators: effect in parental HEK293 cells; shares compounds with MrgX1 antag; parental HEK293 calcium flux, Fluo-4 fluorescence ratio; stronger effect = higher value; fluorescence ratio F(max-min)/F0 at 10 µM; 4,000 tested, 0.4% active;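 active = calcium fluorescence ratio, averaged over duplicates, at least 3 SD of the buffer-well ratio, meaning a nonspecific response in receptor-free cells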;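 also: untransfected parental HEK293 lacking MrgX1 used as counterscreen for MrgX1 allosteric activators; fluorescence change taken during the second addition on a kinetic imager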
HEK293 Ca cntr2 – activity in parental HEK293 cells lacking MrgX1 receptor | shares compounds with MrgX1 antag | Fluo-4 calcium fluorescence (FDSS); stronger effect = higher value | fluorescence ratio F(max-min)/F0 at 10 µM | 4,000 tested, 8.7% active | AID 624115;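 active = calcium fluorescence ratio at least three times the spread of buffer wells, meaning a non-specific response in parental cells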
Hits are given with their value; – = inactive; · = no result given. Rows were chosen to be rich in hits. Some 3.5% of all compounds tested hit in one or more screens of this group.

SMILES | MrgX1 antag | MrgX1 agonist | RGS4 block | MrgX1 allo act | RGS4 pot | MrgX1 antag conf | HEK293 Ca flux | HEK293 Ca counter | HEK293 Ca cntr2
CC1CCC(C(C)C)C(OC(=O)Cn2c(-c3ccc(Cl)cc3)[n+](C)c3ccccc32)C1 (centres undefined) | -9.9 | – | – | – | -8.6 | 45% | – | – | –
Cc1ccc(NCC(O)C(O)C(O)CO)c(N=Nc2ccccc2)c1C (centres undefined) | – | – | – | – | – | · | · | · | ·
CCC(C)C(=O)Nc1nc(C)c(-c2csc(Nc3cc(OC)ccc3OC)n2)s1 (centres undefined) | -5.9 | – | – | – | – | – | – | – | –
Nc1cc(=O)[nH]c(SCc2nnnn2-c2ccc(Cl)cc2)n1 | -6.87 | – | – | – | – | – | – | – | –
CC(=O)n1cc([C@H]2C=C(C(=O)N3CCOCC3)O[C@@H](OCCCCO)C2)c2ccccc21 | – | – | – | – | – | · | · | · | ·
O=C(NCCS(=O)(=O)NC1CCCC1)c1ccc(F)cc1 | -4.9 | – | – | – | – | – | – | – | –
COCCN(CCOC)S(=O)(=O)c1ccc(Cl)nc1 | – | – | – | – | – | · | · | · | ·
CCn1nc(C)c(CN2CCCC(C(=O)c3cccc(OC(C)C)c3)C2)c1C (centres undefined) | – | – | – | – | – | · | · | · | ·
O=C(/C=C/c1ccccc1Cl)c1ccc(O)cc1 | – | – | – | – | – | · | · | · | ·
COc1ccc(NC(=O)N2CCCC2C(=O)NCc2ccc(F)cc2)cc1 (centres undefined) | -12.6 | – | – | – | – | – | – | – | –
CCN(C(=O)Cc1c(C(=O)O)n(C)c2ccccc12)c1ccc(F)cc1 | -5 | – | – | – | – | – | – | – | –
CCOC(=O)c1sc(NC(=O)CSc2nc(C)cc(C)c2C#N)c(C#N)c1C | -7.3 | – | – | – | – | – | – | – | –
Cc1nnc(SCC(=O)N(Cc2ccccc2)C(C)(C)C)[nH]c1=O | -4.6 | – | – | – | – | – | – | – | –
Clc1cccc(CN2CCSCC2)c1Cl | – | – | – | – | – | · | · | · | ·
Cc1cc(C)n2nc(CC(=O)NNC(=O)COc3ccccc3)nc2n1 | – | – | – | – | – | · | · | · | ·
COc1ccccc1C(=O)NNC(=O)c1ccc(F)cc1 | – | – | – | – | – | · | · | · | ·
O=C(O)Cn1nc(-c2ccccc2)cc1-c1ccccc1 | -5.6 | – | – | – | – | – | – | – | –
COC(=O)c1ccc(NC(=S)NCCc2ccccc2C)cc1 | -5 | – | – | – | – | – | – | – | –
OCCNc1nc(Nc2ccccc2O)nc(N2CCCC2)n1 | – | – | – | – | – | · | · | · | ·
O=C(NNS(=O)(=O)c1ccc(F)cc1)c1cccc(O)c1 | – | – | – | – | – | · | · | · | ·
CS(=O)(=O)c1ccccc1-c1nnc(NC(=O)c2ccc(S(=O)(=O)N3CCCC3)cc2)o1 | – | – | – | – | – | · | · | · | ·
COc1ccc(CNC(=O)CSc2nnnn2-c2ccccc2)cc1 | -9.87 | – | – | – | – | – | – | – | –
CSc1ccccc1C(=O)N1CCC(n2nccc2NC(=O)C(C)(C)C)CC1 | – | – | – | – | – | · | · | · | ·
CCOc1cc2[nH]c(=O)n(CCCC(=O)NCc3ccco3)c(=O)c2cc1OCC | – | – | – | – | – | · | · | · | ·
O=C1CC(c2ccccc2)Sc2nc3ccccc3n21 (centres undefined) | – | – | – | – | – | · | · | · | ·
C=CCn1c(CCNC(=O)c2ccccc2F)nnc1SCC(=O)Nc1nc2ccccc2s1 | – | – | – | – | – | · | · | · | ·
CCc1ccc(NC(=O)c2cnc(N3CCN(c4ccccn4)CC3)c3ccccc23)cc1 | -7.05 | – | – | – | -7.2 | 59.7% | – | – | –
